Legend:
[1] = target: Atypical kinase COQ8A, mitochondrial (Homo sapiens, UniProt Q8NI60); test: Competitive binding affinity to ADCK3 (unknown origin) at 10 uM in presence of ATP relative to control
Procedure, shortened: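 In vitro ATP-site competition binding assay across a diverse panel of 128 kinases, with each compound tested at a single concentration. Kinase binding is expressed relative to control.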

[2] = target: Serine/threonine-protein kinase 26 (Homo sapiens) (UniProt Q9P289); test: Competitive binding affinity to MST4 (unknown origin) at 10 uM in presence of ATP relative to control
[3] = target: Dual specificity mitogen-activated protein kinase kinase 2 (Homo sapiens) (UniProt P36507); test: Competitive binding affinity to MEK2 (unknown origin) at 10 uM in presence of ATP relative to control
[4] = target: Serine/threonine-protein kinase 32C (Homo sapiens) (UniProt Q86UX6); test: Competitive binding affinity to YANK3 (unknown origin) at 10 uM in presence of ATP relative to control
[5] = target: T1, Serine/threonine-protein kinase DCLK2 (Homo sapiens) (UniProt Q8N568); test: Competitive binding affinity to DCAMKL2 (unknown origin) at 10 uM in presence of ATP relative to control
T1 sequence (whole entry): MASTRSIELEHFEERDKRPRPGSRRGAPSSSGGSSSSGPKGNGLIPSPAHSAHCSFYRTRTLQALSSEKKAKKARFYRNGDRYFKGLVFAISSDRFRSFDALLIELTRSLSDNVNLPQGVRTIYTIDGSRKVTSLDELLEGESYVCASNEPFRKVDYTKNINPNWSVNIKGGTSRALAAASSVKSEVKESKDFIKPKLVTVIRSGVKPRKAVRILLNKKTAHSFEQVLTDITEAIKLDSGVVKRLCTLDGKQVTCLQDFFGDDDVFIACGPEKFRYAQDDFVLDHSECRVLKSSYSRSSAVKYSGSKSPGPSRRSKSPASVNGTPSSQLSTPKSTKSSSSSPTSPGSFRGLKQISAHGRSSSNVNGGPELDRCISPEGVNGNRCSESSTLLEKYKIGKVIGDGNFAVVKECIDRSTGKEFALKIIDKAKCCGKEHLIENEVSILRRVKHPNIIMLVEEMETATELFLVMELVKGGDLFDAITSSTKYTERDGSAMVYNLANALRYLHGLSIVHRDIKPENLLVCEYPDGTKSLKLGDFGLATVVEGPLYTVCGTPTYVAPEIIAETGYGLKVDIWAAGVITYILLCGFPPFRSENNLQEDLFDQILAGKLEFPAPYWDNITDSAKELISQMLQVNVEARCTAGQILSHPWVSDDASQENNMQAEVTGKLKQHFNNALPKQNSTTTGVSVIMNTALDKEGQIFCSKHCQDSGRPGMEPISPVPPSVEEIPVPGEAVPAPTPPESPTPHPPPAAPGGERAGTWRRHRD

[6] = target: T2, Serine/threonine-protein kinase DCLK1 (Homo sapiens) (UniProt O15075); test: Competitive binding affinity to DCAMKL1 (unknown origin) at 10 uM in presence of ATP relative to control
T2 sequence (whole entry): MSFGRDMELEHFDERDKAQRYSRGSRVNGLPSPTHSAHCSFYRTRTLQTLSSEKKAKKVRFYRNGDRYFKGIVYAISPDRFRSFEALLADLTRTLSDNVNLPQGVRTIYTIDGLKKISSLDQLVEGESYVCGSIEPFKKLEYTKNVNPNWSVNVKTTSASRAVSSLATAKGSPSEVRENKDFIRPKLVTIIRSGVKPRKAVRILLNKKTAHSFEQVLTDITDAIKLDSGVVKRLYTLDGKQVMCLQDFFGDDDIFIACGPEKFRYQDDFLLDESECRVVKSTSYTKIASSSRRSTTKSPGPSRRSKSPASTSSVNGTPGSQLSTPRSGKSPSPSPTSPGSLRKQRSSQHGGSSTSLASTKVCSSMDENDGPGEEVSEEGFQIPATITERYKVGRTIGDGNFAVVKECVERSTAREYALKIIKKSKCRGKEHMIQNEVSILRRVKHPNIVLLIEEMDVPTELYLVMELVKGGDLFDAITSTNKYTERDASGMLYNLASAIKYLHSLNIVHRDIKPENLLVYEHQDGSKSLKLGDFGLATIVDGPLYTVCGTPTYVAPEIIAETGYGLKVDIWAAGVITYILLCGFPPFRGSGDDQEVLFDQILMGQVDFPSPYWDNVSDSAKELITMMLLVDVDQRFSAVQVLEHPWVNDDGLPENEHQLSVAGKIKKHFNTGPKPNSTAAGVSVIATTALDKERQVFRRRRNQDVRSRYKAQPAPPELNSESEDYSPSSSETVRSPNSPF

[7] = target: Activated CDC42 kinase 1 (Homo sapiens) (UniProt Q07912); test: Competitive binding affinity to TNK2 (unknown origin) at 10 uM in presence of ATP relative to control
[8] = target: TGF-beta receptor type-2 (Homo sapiens) (UniProt P37173); test: Competitive binding affinity to TGFBR2 (unknown origin) at 10 uM in presence of ATP relative to control
[9] = target: SRSF protein kinase 2 (Homo sapiens) (UniProt P78362); test: Competitive binding affinity to SRPK2 (unknown origin) at 10 uM in presence of ATP relative to control
[10] = target: Tyrosine-protein kinase Srms (Homo sapiens) (UniProt Q9H3Y6); test: Competitive binding affinity to SRMS (unknown origin) at 10 uM in presence of ATP relative to control
[11] = target: Protein kinase C theta type (Homo sapiens) (UniProt Q04759); test: Competitive binding affinity to PRKCQ (unknown origin) at 10 uM in presence of ATP relative to control
[12] = target: Serine/threonine-protein kinase pim-3 (Homo sapiens) (UniProt Q86V86); test: Competitive binding affinity to PIM3 (unknown origin) at 10 uM in presence of ATP relative to control
[13] = tested on: Phosphatidylinositol 4,5-bisphosphate 3-kinase catalytic subunit alpha isoform (Homo sapiens), P42336 [E545K]; test: Competitive binding affinity to PIK3CA E545K mutant (unknown origin) at 10 uM in presence of ATP relative to control
Chain of Phosphatidylinositol 4,5-bisphosphate 3-kinase catalytic subunit alpha isoform (Homo sapiens), P42336 [E545K] (P42336 whole entry E545K, canonical isoform): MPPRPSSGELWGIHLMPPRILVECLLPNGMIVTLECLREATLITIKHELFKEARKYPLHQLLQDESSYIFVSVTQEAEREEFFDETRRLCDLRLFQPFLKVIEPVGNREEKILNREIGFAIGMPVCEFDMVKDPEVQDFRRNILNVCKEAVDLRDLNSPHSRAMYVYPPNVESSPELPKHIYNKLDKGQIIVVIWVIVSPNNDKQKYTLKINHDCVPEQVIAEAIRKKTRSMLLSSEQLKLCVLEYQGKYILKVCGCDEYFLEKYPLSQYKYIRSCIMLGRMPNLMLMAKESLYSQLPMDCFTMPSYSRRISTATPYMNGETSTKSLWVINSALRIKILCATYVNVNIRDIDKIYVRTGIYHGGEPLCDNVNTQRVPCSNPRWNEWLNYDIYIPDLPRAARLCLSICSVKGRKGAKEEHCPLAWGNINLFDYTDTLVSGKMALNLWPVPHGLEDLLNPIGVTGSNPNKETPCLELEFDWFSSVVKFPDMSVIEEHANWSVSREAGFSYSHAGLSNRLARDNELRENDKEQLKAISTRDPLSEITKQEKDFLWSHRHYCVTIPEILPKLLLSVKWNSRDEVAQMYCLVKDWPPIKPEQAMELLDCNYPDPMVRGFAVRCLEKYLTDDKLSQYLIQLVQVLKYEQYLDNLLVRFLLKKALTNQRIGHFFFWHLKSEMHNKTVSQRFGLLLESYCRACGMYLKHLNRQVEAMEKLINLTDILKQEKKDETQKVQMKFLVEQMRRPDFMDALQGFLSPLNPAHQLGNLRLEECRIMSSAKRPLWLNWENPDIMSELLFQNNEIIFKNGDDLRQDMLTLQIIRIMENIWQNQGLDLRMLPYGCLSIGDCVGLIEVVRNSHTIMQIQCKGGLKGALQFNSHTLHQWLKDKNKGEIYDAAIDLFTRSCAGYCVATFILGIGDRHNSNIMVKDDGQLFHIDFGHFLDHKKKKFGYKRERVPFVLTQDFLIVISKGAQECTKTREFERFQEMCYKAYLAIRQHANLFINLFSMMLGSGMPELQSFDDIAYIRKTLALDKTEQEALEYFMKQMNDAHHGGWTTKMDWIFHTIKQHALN

Chain of Dual specificity mitogen-activated protein kinase kinase 2 (Homo sapiens) (P36507 whole entry): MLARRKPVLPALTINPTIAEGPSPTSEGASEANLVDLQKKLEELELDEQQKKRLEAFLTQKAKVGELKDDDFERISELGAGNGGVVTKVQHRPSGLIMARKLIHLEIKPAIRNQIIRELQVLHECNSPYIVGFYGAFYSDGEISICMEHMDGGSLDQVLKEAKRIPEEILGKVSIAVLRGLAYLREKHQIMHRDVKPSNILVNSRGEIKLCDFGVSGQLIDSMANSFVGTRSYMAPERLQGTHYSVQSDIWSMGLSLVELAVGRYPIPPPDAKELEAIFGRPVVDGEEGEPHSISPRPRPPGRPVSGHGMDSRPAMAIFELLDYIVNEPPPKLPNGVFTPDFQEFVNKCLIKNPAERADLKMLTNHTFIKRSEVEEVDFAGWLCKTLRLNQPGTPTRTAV
Chain of Activated CDC42 kinase 1 (Homo sapiens) (Q07912 whole entry, looked up): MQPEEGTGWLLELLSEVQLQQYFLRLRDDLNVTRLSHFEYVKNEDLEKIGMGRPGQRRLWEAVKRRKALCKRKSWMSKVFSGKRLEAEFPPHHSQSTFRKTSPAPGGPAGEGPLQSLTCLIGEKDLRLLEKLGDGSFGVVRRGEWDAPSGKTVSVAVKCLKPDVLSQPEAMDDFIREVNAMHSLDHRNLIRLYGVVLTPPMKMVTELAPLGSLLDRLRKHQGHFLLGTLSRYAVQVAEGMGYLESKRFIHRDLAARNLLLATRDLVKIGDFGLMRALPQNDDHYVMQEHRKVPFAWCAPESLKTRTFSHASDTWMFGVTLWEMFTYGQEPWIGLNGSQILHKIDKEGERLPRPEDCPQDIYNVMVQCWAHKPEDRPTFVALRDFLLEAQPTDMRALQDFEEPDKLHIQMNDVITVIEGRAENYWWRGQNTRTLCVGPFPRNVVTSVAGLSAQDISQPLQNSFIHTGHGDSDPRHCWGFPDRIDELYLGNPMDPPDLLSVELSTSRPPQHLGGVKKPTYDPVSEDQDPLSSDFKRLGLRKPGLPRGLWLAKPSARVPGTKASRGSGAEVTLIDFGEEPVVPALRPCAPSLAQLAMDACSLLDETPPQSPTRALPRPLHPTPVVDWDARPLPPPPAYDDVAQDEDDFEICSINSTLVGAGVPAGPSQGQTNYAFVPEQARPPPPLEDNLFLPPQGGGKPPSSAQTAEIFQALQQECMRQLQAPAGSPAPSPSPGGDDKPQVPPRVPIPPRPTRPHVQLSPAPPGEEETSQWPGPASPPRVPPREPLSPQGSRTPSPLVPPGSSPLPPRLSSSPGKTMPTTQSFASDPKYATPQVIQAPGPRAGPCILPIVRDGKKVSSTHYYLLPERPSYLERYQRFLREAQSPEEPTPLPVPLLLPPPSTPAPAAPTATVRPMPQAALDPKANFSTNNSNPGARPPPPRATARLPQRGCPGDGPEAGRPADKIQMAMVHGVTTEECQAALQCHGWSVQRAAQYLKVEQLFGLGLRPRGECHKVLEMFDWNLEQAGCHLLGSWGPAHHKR
Chain of Protein kinase C theta type (Homo sapiens) (Q04759 whole entry, looked up): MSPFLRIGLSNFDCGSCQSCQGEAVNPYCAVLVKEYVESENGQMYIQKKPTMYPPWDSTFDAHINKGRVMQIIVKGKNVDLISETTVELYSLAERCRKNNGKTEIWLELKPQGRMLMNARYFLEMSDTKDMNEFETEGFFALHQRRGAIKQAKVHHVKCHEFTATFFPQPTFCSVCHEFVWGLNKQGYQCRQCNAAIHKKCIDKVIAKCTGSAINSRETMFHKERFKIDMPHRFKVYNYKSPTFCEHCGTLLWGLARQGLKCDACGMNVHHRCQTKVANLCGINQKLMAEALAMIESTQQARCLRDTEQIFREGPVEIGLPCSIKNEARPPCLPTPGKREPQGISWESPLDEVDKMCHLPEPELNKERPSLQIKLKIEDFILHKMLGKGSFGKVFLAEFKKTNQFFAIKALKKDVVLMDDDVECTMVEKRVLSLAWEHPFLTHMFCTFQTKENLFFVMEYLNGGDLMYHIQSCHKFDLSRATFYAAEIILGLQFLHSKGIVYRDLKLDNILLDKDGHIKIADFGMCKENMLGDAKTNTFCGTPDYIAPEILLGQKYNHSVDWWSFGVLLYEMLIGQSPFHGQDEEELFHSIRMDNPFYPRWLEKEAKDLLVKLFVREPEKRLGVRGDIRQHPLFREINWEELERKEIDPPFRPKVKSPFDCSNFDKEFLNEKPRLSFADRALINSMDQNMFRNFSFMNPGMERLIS
Chain of Serine/threonine-protein kinase 26 (Homo sapiens) (Q9P289 2-416 limits assumed): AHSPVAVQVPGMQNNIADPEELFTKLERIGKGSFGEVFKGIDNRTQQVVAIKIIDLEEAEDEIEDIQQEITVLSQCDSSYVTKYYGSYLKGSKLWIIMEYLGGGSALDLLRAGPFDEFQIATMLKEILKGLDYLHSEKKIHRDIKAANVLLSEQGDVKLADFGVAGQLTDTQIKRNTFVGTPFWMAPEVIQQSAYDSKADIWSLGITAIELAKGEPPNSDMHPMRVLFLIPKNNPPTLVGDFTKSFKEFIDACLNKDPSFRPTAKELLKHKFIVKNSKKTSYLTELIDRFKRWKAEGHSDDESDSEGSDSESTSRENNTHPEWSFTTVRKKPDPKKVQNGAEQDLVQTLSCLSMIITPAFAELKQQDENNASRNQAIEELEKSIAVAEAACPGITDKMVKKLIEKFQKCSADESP
Chain of TGF-beta receptor type-2 (Homo sapiens) (P37173 whole entry): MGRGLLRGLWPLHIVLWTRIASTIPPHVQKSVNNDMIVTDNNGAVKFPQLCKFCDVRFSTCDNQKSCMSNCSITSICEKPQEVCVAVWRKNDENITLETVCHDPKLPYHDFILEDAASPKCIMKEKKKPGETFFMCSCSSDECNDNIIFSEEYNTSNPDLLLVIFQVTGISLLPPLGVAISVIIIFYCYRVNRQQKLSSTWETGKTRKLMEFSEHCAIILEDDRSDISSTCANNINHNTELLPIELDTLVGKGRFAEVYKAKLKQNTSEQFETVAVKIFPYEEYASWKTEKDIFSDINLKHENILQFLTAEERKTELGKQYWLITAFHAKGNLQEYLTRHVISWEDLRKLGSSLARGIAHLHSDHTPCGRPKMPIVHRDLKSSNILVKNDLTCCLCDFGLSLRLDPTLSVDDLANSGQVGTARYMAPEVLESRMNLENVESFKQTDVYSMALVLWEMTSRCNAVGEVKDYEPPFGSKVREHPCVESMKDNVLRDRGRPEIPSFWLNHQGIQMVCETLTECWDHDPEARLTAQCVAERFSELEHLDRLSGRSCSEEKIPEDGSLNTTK
Chain of SRSF protein kinase 2 (Homo sapiens) (P78362 whole entry, looked up): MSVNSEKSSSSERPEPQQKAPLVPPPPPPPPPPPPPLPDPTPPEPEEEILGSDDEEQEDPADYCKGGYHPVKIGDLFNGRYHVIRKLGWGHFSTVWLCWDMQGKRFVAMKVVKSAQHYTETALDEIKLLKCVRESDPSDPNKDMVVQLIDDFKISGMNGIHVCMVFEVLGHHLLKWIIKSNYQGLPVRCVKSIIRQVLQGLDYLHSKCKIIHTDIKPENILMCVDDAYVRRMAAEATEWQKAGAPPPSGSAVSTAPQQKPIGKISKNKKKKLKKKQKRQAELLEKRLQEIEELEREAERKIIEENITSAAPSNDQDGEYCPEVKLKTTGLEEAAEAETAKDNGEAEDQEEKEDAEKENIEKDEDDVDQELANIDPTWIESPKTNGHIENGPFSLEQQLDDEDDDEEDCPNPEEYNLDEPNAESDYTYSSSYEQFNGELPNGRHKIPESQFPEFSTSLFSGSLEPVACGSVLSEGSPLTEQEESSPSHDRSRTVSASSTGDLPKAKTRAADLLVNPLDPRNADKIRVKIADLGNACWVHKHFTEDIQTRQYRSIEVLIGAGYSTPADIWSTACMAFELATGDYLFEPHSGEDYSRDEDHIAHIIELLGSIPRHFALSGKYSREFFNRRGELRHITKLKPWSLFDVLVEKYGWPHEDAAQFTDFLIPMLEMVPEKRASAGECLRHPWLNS

Row | Compound | inhibition [1] | inhibition [2] | inhibition [3] | inhibition [4] | inhibition [5] | inhibition [6] | inhibition [7] | inhibition [8] | inhibition [9] | inhibition [10] | inhibition [11] | inhibition [12] | inhibition [13]
1 | CS(=O)(=O)CCCOc1cccc2c1ccn2-c1ccnc(N[C@H]2CC[C@H](C(=O)N3CCC(O)CC3)CC2)n1 | > 85% | – | – | – | – | – | – | – | – | – | – | – | –
2 | O[C@H]1CC[C@H](Nc2nccc(-n3ccc4ccccc43)n2)CC1 | 80% | 80% | < 50% | < 50% | < 50% | < 50% | < 50% | < 50% | < 50% | < 50% | < 50% | < 50% | < 50%
3 | O[C@H]1CC[C@H](Nc2nccc(-n3nnc4ccccc43)n2)CC1 | 92% | 79% | < 50% | < 50% | < 50% | 66% | < 50% | 96% | < 50% | < 50% | < 50% | 88% | 88%
4 | O[C@H]1CC[C@H](Nc2nccc(-n3ncc4ccccc43)n2)CC1 | 89% | 76% | < 50% | < 50% | < 50% | < 50% | < 50% | < 50% | < 50% | < 50% | < 50% | 96% | 82%
5 | O[C@H]1CC[C@H](Nc2nccc(-c3n[nH]c4ccccc34)n2)CC1 | 79% | 94% | – | < 50% | – | – | < 50% | – | – | – | – | – | –

Reference: ChEMBL document CHEMBL2424622, “Development of amino-pyrimidine inhibitors of c-Jun N-terminal kinase (JNK): kinase profiling guided optimization of a 1,2,3-benzotriazole lead” (Bioorg Med Chem Lett, 2013)
